Compounds with a hit are over-represented: about 1.7% of the library has one in this group of screens.
PREPL inhibitor: PREPL enzyme inhibitors, primary screen, biochemical, fluorescence polarization | Prolyl endopeptidase-like (Homo sapiens), Q4J6C6 | recombinant PREPL, fluorescence polarization activity-based probe | inhibition, % at 5.96 µM | 0.68% of 320,000 active | AID 2751, 2010; in the data active means inhibition above about 43%
ZTA counter: ZTA (EBV) inhibition in EBNA-1 counter-screen. ZTA-DNA binding, fluorescence polarization. AID 2234. inhibition, % at 11 µM. P03206. 0.15% of 320,000 active; in the data active means inhibition above about 33%
Target sequence (P03206 whole entry, looked up): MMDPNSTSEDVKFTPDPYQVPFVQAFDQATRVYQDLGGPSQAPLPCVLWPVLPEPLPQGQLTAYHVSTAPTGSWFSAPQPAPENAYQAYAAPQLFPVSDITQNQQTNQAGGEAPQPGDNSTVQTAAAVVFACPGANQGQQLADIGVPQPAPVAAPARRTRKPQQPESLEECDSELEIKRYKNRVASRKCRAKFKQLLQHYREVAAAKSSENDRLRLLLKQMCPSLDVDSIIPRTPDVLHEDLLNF
EBNA-1 inhibitor: EBNA-1 DNA-binding inhibitors, primary screen, biochemical, fluorescence polarization; inhibition, % at 14.8 µM; 0.34% of 300,000 active; AID 1950, 2009; in the data active means inhibition above about 28%
Apaf1 inhib: inhibitors of human Apaf-1 apoptosome, primary screen, biochemical, DEVD-Rh110 fluorescence, uHTS. reconstituted apoptosome caspase-3 activity. inhibition, % at 20 µM. AID 489030, 2010. 0.71% of 330,000 active. Apoptotic protease-activating factor 1 (Homo sapiens), O14727; active means inhibition of at least 40% at 20 µM
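Material: biochemical Apaf-1 apoptosome reconstitution. Medium: Hepes buffer, pH 7.5. Also added: cytochrome c activation, bis-DEVD rhodamine 110 substrate. Timing: 30 min compound preincubation, 50 min activation, room temperature. Measured by: rhodamine 110 fluorescence at Ex 480/Em 540 nm.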
UBC13 inh: UBC13 polyubiquitin chain formation inhibitors, primary screen, biochemical, TR-FRET, uHTS; 0.47% of 330,000 active; inhibition, % at 20 µM; Ubiquitin-conjugating enzyme E2 N (Homo sapiens), P61088; in the data active means inhibition above about 45%, passing the limit was not always enough
Target sequence (P61088 whole entry, looked up): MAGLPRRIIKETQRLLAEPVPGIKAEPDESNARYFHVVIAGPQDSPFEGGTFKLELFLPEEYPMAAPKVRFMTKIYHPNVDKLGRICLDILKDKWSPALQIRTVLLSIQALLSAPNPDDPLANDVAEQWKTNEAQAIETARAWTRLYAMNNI
Apaf-1 inh conf2: Apaf-1 inhibitors, single-dose retest, confirmation, biochemical, fluorescence, DEVD-Rh110, 20 µM; shares compounds with Apaf1 inhib; reconstituted apoptosome, caspase-3 DEVD-Rh110 fluorescence; inhibition, % at 20 µM; 25% of 1,800 active; AID 504614, 2011;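 active means mean inhibition of at least 40% at 20 µM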
Rh110 interf inh: Rh110 fluorescence interference by putative Apaf-1 inhibitors, confirmation, artefact control for Apaf-1 inhibitor project, biochemical, 20 µM | quenched caspase reaction | shares compounds with Apaf1 inhib | activation (fluorescence interference), % at 20 µM | AID 504615, 2011 | 1,800 tested, under 10 active;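 active means signal rise of 40% or more at 20 µM, treated as a fluorescence artifact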
Apaf1 inh interf: fluorescence interference of Apaf-1 inhibitor hits, dose response, artefact control for Apaf-1 inhibitor project; shares compounds with Apaf1 inhib; fluorescence interference counterscreen, Apaf-1 assay format; IC50, µM; 460 tested, under 10 active; AID 588538, 2011; call rule not given here
Large screens that a line does not name were inactive (follow-up assays come after a bar, where shown).

CCOc1ccc(-c2cc(C(=O)NCCCn3ccnc3)c3cc(Br)ccc3n2)cc1	Apaf1 inhib 42.5 | Apaf-1 inh conf2 inactive | Rh110 interf inh inactive
O=C(c1ccc(N2CCCC2=O)cc1)N1CCN(c2ccccc2O)CC1	none (no result: EBNA-1 inhibitor)
COC(=O)C1=C(C)N(Cc2ccccc2)C(=NCCc2cccnc2)N[C@H]1c1ccccc1	none
O=C(CCCN1C(=O)S/C(=C\C=C\c2ccccc2)C1=O)Nc1ccc(C(=O)O)cc1	none
Cc1ccc(S(=O)(=O)N2CCN(C(=O)COC(=O)c3ccc([N+](=O)[O-])o3)CC2)c(C)c1	Apaf1 inhib 59.3 (no result: EBNA-1 inhibitor) | Apaf-1 inh conf2 inactive | Rh110 interf inh inactive
Cc1ccc(NC(=O)COC(=O)CN2C(=O)NC3(CCCC3)C2=O)cc1F	none (no result: EBNA-1 inhibitor)
O=C(NCCO)c1ccc2nc(-c3ccco3)c(-c3ccco3)nc2c1	Apaf1 inhib 78 | Apaf-1 inh conf2 inactive | Rh110 interf inh inactive
CN(c1ccccc1)S(=O)(=O)c1cccc(C(=O)NCc2ccccc2CN2CCCC2)c1	Apaf1 inhib 52 (no result: EBNA-1 inhibitor) | Apaf-1 inh conf2 inactive | Rh110 interf inh inactive
COc1cc(Br)c(C(=O)c2nccc3cc(OC)c(OC)cc23)cc1OC	Apaf1 inhib 89 | Apaf-1 inh conf2 79 | Rh110 interf inh inactive | Apaf1 inh interf inactive
COc1cc(OC)c(S(=O)(=O)NCc2cccnc2)cc1NC(C)=O	none
O=C1C=C(c2ccc(Oc3ccccc3)cc2)C[C@@H](c2ccc(F)cc2)C1	none (no result: EBNA-1 inhibitor)
C(=N\c1c(-c2ccccc2)nc2n1CCS2)/c1ccccc1	Apaf1 inhib 41 | Apaf-1 inh conf2 inactive | Rh110 interf inh inactive
COc1ccc(Br)cc1/C=N/NC(=O)c1cc(Br)ccc1O	none
CCc1ccc(S(=O)(=O)Nc2cc(SCC(=O)O)c(O)c3ccccc23)cc1	Apaf1 inhib 71 | Apaf-1 inh conf2 inactive | Rh110 interf inh inactive
COC(=O)C1=C(C)N(Cc2ccccc2)C(=O)N[C@H]1c1cccc(C(F)(F)F)c1	none
NC1=Nc2cccc3cccc1c23	Apaf1 inhib 67 | Apaf-1 inh conf2 inactive | Rh110 interf inh inactive
CCCCCCCCCCCCOC(=O)C[N+](C)(C)C	Apaf1 inhib 46.2 | Apaf-1 inh conf2 inactive | Rh110 interf inh inactive
Cc1ccc(OCC(=O)N/N=C\c2c(C)n(C)c3ccccc23)c([N+](=O)[O-])c1	Apaf1 inhib 42.0 | Apaf-1 inh conf2 inactive | Rh110 interf inh inactive
Cc1c(/C=N/NC(=O)COc2ccccc2[N+](=O)[O-])c2ccccc2n1C	none
Cc1ccc(S(=O)(=O)N(CC(=O)NCCC2=CCCCC2)Cc2ccccc2F)cc1	none
Cc1[nH]n(-c2ccccc2)c(=O)c1/C=N/O	none
CN(C)CCCN1c2ccccc2Sc2ccc(C(F)(F)F)cc21	Apaf1 inhib 43 | Apaf-1 inh conf2 inactive | Rh110 interf inh inactive
C=CCn1c(COc2ccc(OC)cc2)nnc1SC(C)C(=O)NC1CC1 (stereo not given)	none (no result: EBNA-1 inhibitor)
Cc1cc(SCC2=NNC(=O)C2)c(Cl)cc1Cl	Apaf1 inhib 47.1 | Apaf-1 inh conf2 inactive | Rh110 interf inh inactive
O=C1NC(c2ccc(Br)cc2)Nc2ccccc21 (stereo not given)	none
CCCCc1c(C)nn(-c2nnc3c4ccccc4n(CC)c3n2)c1C	Apaf1 inhib 47 | Apaf-1 inh conf2 inactive | Rh110 interf inh inactive
COC(=O)c1ccc(-c2ncc(-c3cccc4ccccc34)o2)cc1	Apaf1 inhib 41.8 | Apaf-1 inh conf2 inactive | Rh110 interf inh inactive
COc1ccc(NC(=O)Nc2ccc(O)c3ccccc23)cc1	Apaf1 inhib 51.7 | Apaf-1 inh conf2 inactive | Rh110 interf inh inactive
CCN1CCN(C2=C(NS(=O)(=O)c3ccc(Br)cc3)C(=O)c3ccccc3C2=O)CC1	Apaf1 inhib 88.2 | Apaf-1 inh conf2 46.5 | Rh110 interf inh inactive | Apaf1 inh interf inactive
COc1ccc(Nc2cc(C)nc3ccc(OC)cc23)cc1	none
COc1ccc2cc1Oc1ccc(cc1)C[C@H]1c3c(cc4c(c3Oc3cc5c(cc3OC)CCN(C)[C@@H]5C2)OCO4)CCN1C	Apaf1 inhib 49 | Apaf-1 inh conf2 inactive | Rh110 interf inh inactive
Nc1cc(-c2cccc([N+](=O)[O-])c2)[nH]n1	none
C[C@H](CO)N1C[C@H](C)[C@@H](CN(C)CC2CCCCC2)Oc2c(NC(=O)CCC(F)(F)F)cccc2C1=O	Apaf1 inhib 41 (no result: ZTA counter, EBNA-1 inhibitor) | Apaf-1 inh conf2 inactive | Rh110 interf inh inactive
O=[N+]([O-])c1cccc(C(=NCc2ccccc2)NO)c1	none (no result: PREPL inhibitor, ZTA counter, EBNA-1 inhibitor)
CCN1CCN(C2=C(NS(=O)(=O)c3ccccc3)C(=O)c3ccccc3C2=O)CC1	Apaf1 inhib 82.5 | Apaf-1 inh conf2 41.8 | Rh110 interf inh inactive | Apaf1 inh interf inactive
O=C(OC(C(=O)NCc1ccco1)C(OC(=O)c1ccccc1)C(=O)NCc1ccco1)c1ccccc1 (stereo not given)	none
CCOc1ccc(NC(=O)NCCN2CCN(c3ccccc3F)CC2)cc1	none
CN1CCN(C2=C(NS(=O)(=O)c3ccccc3)C(=O)c3ccccc3C2=O)CC1	Apaf1 inhib 78.5 | Apaf-1 inh conf2 44.8 | Rh110 interf inh inactive | Apaf1 inh interf inactive
CCc1ccccc1NC(=O)CCNS(=O)(=O)c1cc(Br)cnc1N	Apaf1 inhib 48.7 | Apaf-1 inh conf2 inactive | Rh110 interf inh inactive
COc1c2c(cc3c1C(CC(O)Cc1ccccc1)N(C)CC3)OCO2 (stereo not given)	none
CNC[C@@H]1Oc2ccc(NS(=O)(=O)c3ccc(Cl)cc3)cc2C(=O)N([C@H](C)CO)C[C@@H]1C	Apaf1 inhib 45 (no result: ZTA counter, EBNA-1 inhibitor) | Apaf-1 inh conf2 inactive | Rh110 interf inh inactive
COc1ccc(N=C2C(=Nc3ccc(OC)cc3)N(c3ccc(OC)cc3)C(=S)N2c2ccccc2)cc1	Apaf1 inhib 74.7 | Apaf-1 inh conf2 inactive | Rh110 interf inh inactive
N=c1n(CC(=O)c2ccc(Br)s2)c2ccccc2n1Cc1ccccc1	Apaf1 inhib 42 | Apaf-1 inh conf2 inactive | Rh110 interf inh inactive
N#Cc1c(NCCO)nc(NCc2ccccc2)c2c1CCN(Cc1ccccc1)C2	Apaf1 inhib 60 | Apaf-1 inh conf2 inactive | Rh110 interf inh inactive

Source: PubChem BioAssay
